The results in this text go back to ChEMBL document CHEMBL3351498, “Identification of key structural characteristics of Schisandra chinensis lignans involved in P-glycoprotein inhibition” (2014).

A short description of assay [1]: Cell cycle arrest in human HL60/MDR cells assessed as accumulation at G1 phase at 0.02 uM after 48 hrs by flow cytometry (reference value: 59.0 %). The format is functional, cell-based. The gist of the method:
(§1)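 HL60/MDR cells (about 5 × 10^5 cells/mL) exposed 48 h under standard culture to doxorubicin (0.2 and/or 0.02 μM) or lignan (25 μM) alone; DMSO-treated control. Cells fixed in 70% ethanol 30 min at room temperature, RNase A (17 μg/mL) 37 °C 30 min, PI (3 μg/mL) 10 min dark; DNA content by flow cytometry, FL3 (620 nm), 10 000–20 000 events.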
A general note: Flow cytometry measures light scatter and fluorescence of single cells or particles in a stream.

The nature of assay [2]: Cytotoxicity against human HL60/MDR cells assessed as viable cells at 0.02 uM after 48 hrs by WST assay. It counts as functional. Particulars: read-out: Activity. In outline: (§2)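 Doxorubicin-resistant HL60/MDR cells seeded at 5 × 10^4 cells/mL and held 48 h at 37 °C with doxorubicin (0.02, 0.2, 0.6 μM) alone or plus modulator (25 μM). WST-1 (1 mM) with 0.2 mM MMPM then added for 4 h; absorbance at 450 nm. Viability given as % of untreated cells; two independent experiments, each in triplicate.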

Assay [3] can be described thus: Cell cycle arrest in human HL60/MDR cells assessed as accumulation at G1 phase at 0.2 uM after 48 hrs by flow cytometry (reference value: 59.0 %). Conditions: in the assay text read “G2/M phase” for “G1 phase”. It counts as functional, cell-based. In outline: as §1
Assay [4] is described as follows: Cytotoxicity against human HL60/MDR cells assessed as viable cells at 0.6 uM after 48 hrs by WST assay. The format is functional. Conditions: read-out: Activity. In outline: as §2
Assay [5] can be described thus: Cell cycle arrest in human HL60/MDR cells assessed as accumulation at G2/M phase at 0.2 uM after 48 hrs by flow cytometry (reference value: 11.3 %). It counts as functional, cell-based. In outline: as §1
Assay [6] can be described thus: Cell cycle arrest in human HL60/MDR cells assessed as accumulation at S phase at 0.2 uM after 48 hrs by flow cytometry (reference value: 29.9 %). The format is functional, cell-based. In outline: as §1
The nature of assay [7]: Cytotoxicity against human HL60/MDR cells assessed as viable cells at 0.2 uM after 48 hrs by WST assay. It counts as functional. Conditions: read-out: Activity. The gist of the method: as §2
A short description of assay [8]: Cell cycle arrest in human HL60/MDR cells assessed as accumulation at G2/M phase at 0.02 uM after 48 hrs by flow cytometry (reference value: 11.3 %). The format is functional, cell-based. The gist of the method: as §1
Assay [9] is described as follows: Cell cycle arrest in human HL60/MDR cells assessed as accumulation at S phase at 0.02 uM after 48 hrs by flow cytometry (reference value: 29.9 %). It counts as functional, cell-based. The gist of the method:
as §1

Assay [10] in a line: Potentiation of 0.6 uM doxorubicin-induced cytotoxicity in human HL60/MDR cells assessed as viable cells at 25 uM after 48 hrs by WST assay relative to control. It counts as functional.
Assay [11] in a line: Cytotoxicity against human HL60/MDR cells assessed as viable cells at 25 uM after 48 hrs by WST assay. Conditions: for viability at 25 µM: Homo sapiens, HL60/MDR, 48 h, read-out: Activity. The format is functional.
The nature of assay [12]: Potentiation of doxorubicin-induced cell cycle arrest in human HL60/MDR cells assessed as accumulation at G1 phase at 25 uM after 48 hrs by flow cytometry (reference value: 59.0 %). It counts as functional.
A short description of assay [13]: Potentiation of doxorubicin-induced cell cycle arrest in human HL60/MDR cells assessed as accumulation at G2/M phase at 25 uM after 48 hrs by flow cytometry (reference value: 59.0 %). The format is functional.
Assay [14] is described as follows: Potentiation of 0.02 uM doxorubicin-induced cytotoxicity in human HL60/MDR cells assessed as viable cells at 25 uM after 48 hrs by WST assay relative to control. The format is functional.
Assay [15] can be described thus: Potentiation of 0.2 uM doxorubicin-induced cytotoxicity in human HL60/MDR cells assessed as viable cells at 25 uM after 48 hrs by WST assay relative to control. The format is functional.
The nature of assay [16]: Potentiation of doxorubicin-induced cell cycle arrest in human HL60/MDR cells assessed as accumulation at S phase at 25 uM after 48 hrs by flow cytometry (reference value: 59.0 %). The format is functional.
Assay [17] can be described thus: Cell cycle arrest in human HL60/MDR cells assessed as accumulation at G2/M phase at 25 uM after 48 hrs by flow cytometry (reference value: 11.3 %). The format is functional, cell-based. In outline:
as §1

Assay [18] can be described thus: Cell cycle arrest in human HL60/MDR cells assessed as accumulation at G1 phase at 25 uM after 48 hrs by flow cytometry (reference value: 59.0 %). It counts as functional, cell-based. In outline: as §1
Assay [19] in a line: Cell cycle arrest in human HL60/MDR cells assessed as accumulation at S phase at 25 uM after 48 hrs by flow cytometry (reference value: 29.9 %). The format is functional, cell-based. In outline:
as §1

Consider `COc1cccc2c1C(=O)c1c(O)c3c(c(O)c1C2=O)C[C@@](O)(C(=O)CO)C[C@@H]3O[C@H]1C[C@H](N)[C@H](O)[C@H](C)O1` [DOXORUBICIN], for which the Activity in assay [1] worked out at 55.8%; in assay [3], 36.9%; in assay [5], 52%; in assay [6], 11%; in assay [8], 16%; in assay [9] it was 28.3%. Further, in assay [2], the viability at 0.02 µM stood at 109%. Besides, the viability at 0.6 µM in [4] amounted to 91%. Moreover, in [7], the viability at 0.2 µM is 83%.

For `COc1cc2c(c(OC)c1OC)-c1c(cc3c(c1OC)OCO3)C[C@H](C)[C@H](C)C2` [WUWEIZISU B], the Activity in assay [10] is reported as 39%; in [11] it was 128%; in [12], 40.4%; in assay [13], 36.9%; in assay [14], 121%; in assay [15], 42%. In [16], the Activity was determined as 22.7%.

`COc1cc2c(c(OC)c1OC)-c1c(cc3c(c1OC)OCO3)CC(C)C(C)C2` (racemic) [SCHISANDRIN B]: the Activity in [10] was found to be 36%; in [14], 117%; in [15] it was 41%. The viability at 25 µM in [11] stood at 88%.

With `COc1cc2c(c(OC)c1OC)-c1c(cc(OC)c(OC)c1OC)C[C@H](C)[C@H](C)C2`, the Activity in [17] amounted to 12.1%; in assay [18], 57.3%; in assay [19], 30.5%.

With `COc1cc2c(c(OC)c1OC)-c1c(cc3c(c1OC)OCO3)C[C@H](C)[C@H](C)C2` (single isomer, unassigned; atropisomer 1) [WUWEIZISU B], the Activity in assay [10] stood at 38%; in assay [11] it was 102%; in assay [14], 94%; in [15], 66%.

`COc1cc2c(c(OC)c1OC)-c1c(cc3c(c1OC)OCO3)C[C@@H](C)[C@@H](C)C2` (single isomer, unassigned; atropisomer 2) [KADSURANIN]: the Activity in assay [10] amounted to 81%; in [14], 100%; in [15], 97%. Moreover, in assay [11], the viability at 25 µM stood at 106%.

Turning to `COc1cc2c(c(OC)c1OC)-c1c(cc3c(c1OC)OCO3)C[C@H](C)[C@H](C)C2`, the Activity worked out at 8.8% in assay [17], 64.8% in assay [18] and 26.4% in assay [19].

On to `COc1cc2c(c(OC)c1OC)-c1c(cc(OC)c(OC)c1OC)C[C@H](C)[C@H](C)C2` (single isomer, unassigned; atropisomer 1) [SCHISANDRIN A], for which the Activity in assay [10] worked out at 39%; in assay [11], 144%; in assay [14], 108%; in assay [15], 48%.

As to `COc1cc2c(c(OC)c1OC)-c1c(cc(OC)c(OC)c1OC)C[C@H](C)[C@H](C)C2` [SCHISANDRIN A], the Activity amounted to 43% in assay [10]; 92% in [11]; 21.2% in [12]; 67.9% in [13]; 106% in assay [14]; 52% in assay [15]. The Activity in assay [16] was found to be 10.9%.
